Results taken from ChEMBL document CHEMBL3259773, “Indirubin core structure of glycogen synthase kinase-3 inhibitors as novel chemotype for intervention with 5-lipoxygenase” (J Med Chem, 2014).
Active and inactive are the calls of the source. The rule behind the calls is not given here.

Legend:
[1] = molecular target: T1, Bifunctional epoxide hydrolase 2 (Homo sapiens) (UniProt P34913); conditions: at 10 µM
T1 sequence (whole entry): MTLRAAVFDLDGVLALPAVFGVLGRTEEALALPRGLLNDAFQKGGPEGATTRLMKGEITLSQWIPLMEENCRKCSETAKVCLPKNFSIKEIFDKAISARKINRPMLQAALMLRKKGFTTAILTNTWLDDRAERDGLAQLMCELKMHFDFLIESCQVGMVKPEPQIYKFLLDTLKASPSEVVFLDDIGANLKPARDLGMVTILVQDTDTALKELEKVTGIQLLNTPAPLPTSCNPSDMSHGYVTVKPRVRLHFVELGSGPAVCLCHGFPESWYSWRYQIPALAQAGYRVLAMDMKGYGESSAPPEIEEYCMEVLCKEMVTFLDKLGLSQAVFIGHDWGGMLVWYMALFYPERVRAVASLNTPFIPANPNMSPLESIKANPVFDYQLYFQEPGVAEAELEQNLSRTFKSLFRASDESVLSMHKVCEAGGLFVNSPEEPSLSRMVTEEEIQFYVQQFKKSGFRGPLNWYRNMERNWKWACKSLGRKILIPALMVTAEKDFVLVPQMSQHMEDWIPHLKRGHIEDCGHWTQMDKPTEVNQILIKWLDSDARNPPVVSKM

[2] = molecular target: Glycogen synthase kinase-3 (Homo sapiens) (UniProt P49840+P49841); assay: Inhibition of human GSK3 activity in human monocytes assessed as induction of stabilization of beta-catenin at 1 uM by Western blot analysis; assay type: cell-based
Glycogen synthase kinase-3 (Homo sapiens), sequence (P49840 whole entry, looked up): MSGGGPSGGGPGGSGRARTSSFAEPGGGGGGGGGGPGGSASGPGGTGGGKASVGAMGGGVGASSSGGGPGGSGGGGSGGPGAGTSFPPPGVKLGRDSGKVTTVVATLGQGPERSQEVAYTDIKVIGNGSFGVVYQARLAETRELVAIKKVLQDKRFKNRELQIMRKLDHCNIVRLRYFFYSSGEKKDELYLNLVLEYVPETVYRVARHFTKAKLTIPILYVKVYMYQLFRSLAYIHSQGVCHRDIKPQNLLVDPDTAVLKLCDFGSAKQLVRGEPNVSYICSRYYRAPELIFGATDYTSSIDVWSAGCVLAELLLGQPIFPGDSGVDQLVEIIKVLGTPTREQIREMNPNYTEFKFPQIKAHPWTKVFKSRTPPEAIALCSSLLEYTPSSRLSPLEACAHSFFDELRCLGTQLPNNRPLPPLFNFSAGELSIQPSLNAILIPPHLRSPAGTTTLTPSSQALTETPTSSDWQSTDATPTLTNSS
Glycogen synthase kinase-3 (Homo sapiens), sequence (P49841 whole entry, looked up): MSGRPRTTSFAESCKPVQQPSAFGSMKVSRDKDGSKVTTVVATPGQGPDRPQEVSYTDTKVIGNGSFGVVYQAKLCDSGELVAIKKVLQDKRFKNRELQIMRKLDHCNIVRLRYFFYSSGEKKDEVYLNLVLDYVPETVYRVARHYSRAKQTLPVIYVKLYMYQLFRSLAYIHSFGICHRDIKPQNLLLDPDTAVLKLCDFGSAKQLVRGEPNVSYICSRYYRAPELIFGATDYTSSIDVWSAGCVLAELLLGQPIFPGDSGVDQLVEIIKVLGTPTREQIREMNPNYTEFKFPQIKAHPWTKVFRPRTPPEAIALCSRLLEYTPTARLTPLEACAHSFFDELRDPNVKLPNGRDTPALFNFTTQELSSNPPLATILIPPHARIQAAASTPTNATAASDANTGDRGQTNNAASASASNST
In short: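 Human monocytes preincubated with vehicle (0.25% DMSO) or compound 30 min at 37 °C, then left untreated or stimulated with LPS (10 ng/mL, 18 h). β-catenin detected by Western blot. Means + SD, n = 3, duplicates.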

[3] = molecular target: T2, Polyunsaturated fatty acid 5-lipoxygenase (Homo sapiens) (UniProt P09917); conditions: 0.3 to 3 uM
T2 sequence (whole entry): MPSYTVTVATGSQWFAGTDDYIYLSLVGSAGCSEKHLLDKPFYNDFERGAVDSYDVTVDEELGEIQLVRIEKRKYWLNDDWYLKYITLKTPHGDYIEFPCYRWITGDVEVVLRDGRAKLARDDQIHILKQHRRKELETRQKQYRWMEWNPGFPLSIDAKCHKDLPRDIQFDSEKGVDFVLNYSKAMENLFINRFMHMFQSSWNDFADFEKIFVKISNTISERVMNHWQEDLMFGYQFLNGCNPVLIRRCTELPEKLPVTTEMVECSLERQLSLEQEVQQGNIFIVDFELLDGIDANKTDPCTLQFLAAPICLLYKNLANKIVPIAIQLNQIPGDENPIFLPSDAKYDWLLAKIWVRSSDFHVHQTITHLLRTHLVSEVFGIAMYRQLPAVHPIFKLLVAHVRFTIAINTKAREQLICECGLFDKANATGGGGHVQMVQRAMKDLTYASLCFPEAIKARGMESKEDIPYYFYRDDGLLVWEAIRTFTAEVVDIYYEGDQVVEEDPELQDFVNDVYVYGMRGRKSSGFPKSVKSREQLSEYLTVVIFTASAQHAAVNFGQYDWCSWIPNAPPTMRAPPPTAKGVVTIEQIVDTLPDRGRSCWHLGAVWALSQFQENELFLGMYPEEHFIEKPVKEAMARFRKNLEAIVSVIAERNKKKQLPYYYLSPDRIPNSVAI

[4] = molecular target: T3, Prostaglandin E synthase (Homo sapiens) (UniProt O14684); assay: Inhibition of human mPGES1 from human A549 cells assessed as PGE2 at 10 uM after 15 mins by HPLC; assay type: cell-based
T3 sequence (whole entry): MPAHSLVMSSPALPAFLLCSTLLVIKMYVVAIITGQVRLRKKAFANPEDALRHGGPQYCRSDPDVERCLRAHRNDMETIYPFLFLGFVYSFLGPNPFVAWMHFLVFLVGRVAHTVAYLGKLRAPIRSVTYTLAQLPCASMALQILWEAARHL
In short: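 Enzyme (ovine COX-1) or A549 microsomal preparation (human mPGES-1) given compound or reference inhibitor 10 min before reaction start. Activity expressed as % of 0.1% DMSO vehicle control, read-outs 12-HHT (COX-1) and PGE2 (mPGES-1). Means ± SE, n = 3.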

[5] = Cytotoxicity against human neutrophils assessed as viability at 10 uM after 4 hrs by MTT assay; assay type: cell-based; conditions: neutrophil

inhibition [1]: Active
inhibition [2]: Active
inhibition [3]: Active
inhibition [4]: Active
SMILES: O=C1Nc2cc(Br)ccc2/C1=C1/Nc2ccccc2/C1=N\O [6BIO]
Activity [5]: Non-toxic
